Laboratory results from PMC2606940 (The Journal of General Physiology, 2009).
Residue numbers refer to the chain shown, from its start. Like-named read-outs stand apart in the source and are kept apart here.

Assays:
[1] = molecular target: T1, CLC-0 E166C/K519M mutant (E127/K519M) (Torpedo marmorata, UniProt P21564, C212S/E166C/K519M); assay type: cell-based; conditions: for IC50: read-out: Apparent affinity (K1/2)
T1 sequence (P21564 1-805 E166C/C212S/K519M): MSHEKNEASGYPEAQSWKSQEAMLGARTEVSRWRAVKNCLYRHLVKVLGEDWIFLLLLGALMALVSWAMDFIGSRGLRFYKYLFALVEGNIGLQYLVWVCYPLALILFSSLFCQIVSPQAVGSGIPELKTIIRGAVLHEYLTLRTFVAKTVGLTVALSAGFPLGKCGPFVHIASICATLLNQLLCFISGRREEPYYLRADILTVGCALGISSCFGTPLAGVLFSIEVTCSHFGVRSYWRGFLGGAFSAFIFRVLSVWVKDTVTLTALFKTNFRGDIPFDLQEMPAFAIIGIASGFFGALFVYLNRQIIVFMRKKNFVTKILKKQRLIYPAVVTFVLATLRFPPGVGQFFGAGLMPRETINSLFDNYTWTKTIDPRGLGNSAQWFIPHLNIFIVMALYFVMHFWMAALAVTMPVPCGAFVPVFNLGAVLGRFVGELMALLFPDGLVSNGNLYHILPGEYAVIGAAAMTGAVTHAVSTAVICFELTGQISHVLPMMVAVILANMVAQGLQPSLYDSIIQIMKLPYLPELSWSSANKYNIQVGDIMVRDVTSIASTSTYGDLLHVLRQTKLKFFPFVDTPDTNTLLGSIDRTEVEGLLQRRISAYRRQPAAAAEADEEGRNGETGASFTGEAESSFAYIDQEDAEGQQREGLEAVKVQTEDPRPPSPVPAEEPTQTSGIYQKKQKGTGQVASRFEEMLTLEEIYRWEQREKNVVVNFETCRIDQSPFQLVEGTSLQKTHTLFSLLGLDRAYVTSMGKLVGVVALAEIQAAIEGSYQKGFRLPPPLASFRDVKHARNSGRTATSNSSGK
Summary of the method: (§1)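 CLC-0 mutants in the C212S background were transfected into HEK293 cells with lipofectamine and recorded 1–3 d later as excised inside-out patches. Both sides held 130 mM NaCl, 5 mM MgCl2, 10 mM HEPES and 1 mM EGTA, pH 7.4. CPA was perfused continuously onto the cytoplasmic face. Steady-state current over the last 10 ms was normalized to bracketing blocker-free controls and fitted to a Langmuir function for K1/2. Values are mean ± SEM of ~4–6 patches.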

[2] = molecular target: T2, CLC-0 E166C/E127Q/K519E mutant (Torpedo marmorata, UniProt P21564, C212S/E127Q/E166C/K519E); assay type: cell-based; conditions: read-out: Apparent affinity (K1/2)
T2 sequence (P21564 1-805 E127Q/E166C/C212S/K519E): T1 sequence (P21564 1-805 E166C/C212S/K519M) with E127Q, M519E
Summary of the method: as §1

SMILES: O=C(O)COc1ccc(Cl)cc1 [CPA, p-chlorophenoxy acetate]
- IC50 ([1]; −40 mV): 378 ± 7 µM
- IC50 ([1]; −60 mV): 271 ± 5 µM
- IC50 ([1]; −80 mV): 194 ± 4 µM
- IC50 ([1]; −100 mV): 141 ± 5 µM
- IC50 ([1]; −120 mV): 98 ± 4 µM
- IC50 ([1]; −140 mV): 69 ± 4 µM
- IC50 ([1]; −160 mV): 51 ± 4 µM
- apparent koff ([1]; −160 mV): 10.5 s⁻¹
- apparent kon ([1]; −160 mV): 170000 M⁻¹ s⁻¹
- IC50 ([2]; −40 mV): 586 ± 52 µM
- IC50 ([2]; −60 mV): 327 ± 24 µM
- IC50 ([2]; −80 mV): 198 ± 14 µM
- IC50 ([2]; −100 mV): 123 ± 9 µM
- IC50 ([2]; −120 mV): 87 ± 6 µM
- IC50 ([2]; −140 mV): 62 ± 5 µM
- IC50 ([2]; −160 mV): 44 ± 5 µM
